CHO parental Ca: signal in parental CHO cells, OX1R antagonist counter-screen; parental CHO-K1, ATP-induced calcium, Fluo-8 fluorescence; inhibition, % at 5.6 µM; 330,000 compounds, 0.63% hits; AID 463079;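 active = inhibition above that plate's mean sample inhibition plus 3 SD, cut at about 26% in these data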;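 also: 0% = ATP-challenged DMSO wells and 100% = DMSO wells without ATP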
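Material: parental CHO cells / Compound: single nominal dose of 5.6 µM per compound / Signal: Fluo-8 fluorescence / Replicates: singlicate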
GPR7 antagonist: human neuropeptides B/W receptor 1 antagonism. P48145. GPR7-expressing cells, fluorescence antagonist assay. inhibition, % at 4.4 µM. 290,000 compounds, 1.1% hits. AID 1861; in the data active = inhibition above about 16%, passing the limit was not always enough;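 also: cells stimulated with the agonist NPW; 0% = agonist with vehicle and 100% = vehicle without agonist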
Target sequence (P48145 whole entry, looked up): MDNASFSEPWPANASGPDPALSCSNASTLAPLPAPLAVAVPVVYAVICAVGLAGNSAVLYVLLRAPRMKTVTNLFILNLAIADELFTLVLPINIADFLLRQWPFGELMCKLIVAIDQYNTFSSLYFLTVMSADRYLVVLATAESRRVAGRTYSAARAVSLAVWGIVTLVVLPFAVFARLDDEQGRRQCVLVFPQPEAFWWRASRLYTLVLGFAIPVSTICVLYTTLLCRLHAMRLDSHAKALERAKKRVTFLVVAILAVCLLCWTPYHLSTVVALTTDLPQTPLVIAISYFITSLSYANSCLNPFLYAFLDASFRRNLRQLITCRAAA
OX1R antag-1: antagonists of human orexin 1 receptor (OX1R). O43613. OX1R-expressing cells, FRET antagonist read-out. inhibition, % at 6.6 µM. 330,000 compounds, 1.8% hits; in the data active = inhibition mostly above about 38%, no sharp cut-off; inactive = mostly below about 40%;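 also: 0% = agonist challenge alone and 100% = reference antagonist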
TAAR1 antag: antagonists of human TAAR1; Q96RJ0; CHO RD-HGA16 TAAR1, Fluo-8 calcium fluorescence, antagonist; inhibition, % at 3 µM; 360,000 compounds, 1.5% hits;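 active = inhibition above a per-plate cutoff, the mean inhibition of test compounds on that plate plus 3 SD, cut at about 49% in these data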;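 also: 0% = DMSO plus EC80 beta-PEA response and 100% = DMSO alone without agonist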
Target sequence (Q96RJ0 whole entry, looked up): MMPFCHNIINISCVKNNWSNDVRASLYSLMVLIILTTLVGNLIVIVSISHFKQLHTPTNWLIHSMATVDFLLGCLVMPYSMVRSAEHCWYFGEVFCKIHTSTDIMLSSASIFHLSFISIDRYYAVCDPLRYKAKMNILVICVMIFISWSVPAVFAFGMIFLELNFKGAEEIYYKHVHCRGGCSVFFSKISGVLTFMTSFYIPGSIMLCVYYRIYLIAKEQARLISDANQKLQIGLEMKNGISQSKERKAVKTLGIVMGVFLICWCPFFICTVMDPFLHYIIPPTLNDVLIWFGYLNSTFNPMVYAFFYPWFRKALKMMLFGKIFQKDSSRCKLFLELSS
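Material: CHO RD-HGA16 cells bearing hTAAR1; compound dosing: one-point dosing, 3 µM nominal final; schedule: dye loading 75 min at 37 °C, then 30 min room temperature; measured by: calcium fluorescence with Fluo-8; control set: vehicle and agonist controls; replication: n of 1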
OX1R antag-2: antagonists of human orexin 1 receptor; inhibition, % at 5 µM; CHO/OX1R cells, Fluo-8 calcium fluorescence, orexin A; 330,000 compounds, 0.43% hits; O43613;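 active = inhibition above its plate's threshold, mean inhibition of all tested compounds on the plate plus 3 SD, cut at about 37% in these data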;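 also: 0% = orexin A challenge wells and 100% = SB-334867-A antagonist wells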
TAAR1 ag: agonists of human TAAR1 | Q96RJ0 | CHO RD-HGA16 TAAR1, Fluo-8 calcium fluorescence; vehicle wells 0%, saturating PEA agonist 100% | activation, % at 3 µM | 360,000 compounds, 0.99% hits | AID 624467;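 active = activation above the mean activation of all test compounds in the run plus 3 SD, cut at about 38% in these data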
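Assay system – CHO-derived RD-HGA16 cells with stable Gα16 and human TAAR1 · Compound dosing – one-point dosing at 3 µM (nominal) · Incubation – 17-24 h seeding, 75 min 37 °C dye, 30 min RT · Measured by – kinetic Fluo-8 calcium fluorescence · Control set – DMSO vehicle as 0%, PEA at EC100 as 100% · Repeats – single well for each compound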
TAAR1 ag confirm: confirmation of human TAAR1 agonists; shares compounds with TAAR1 ag; CHO RD-HGA16 TAAR1, Fluo-8 calcium fluorescence; scaled: DMSO 0%, maximal phenethylamine 100%; 2,400 compounds, 82% hits; activation, % at 3 µM;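 active = activation above a cutoff set at the run's mean compound activation plus 3 SD, cut at about 39% in these data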
Ga16 ag counter: nonselective agonist in parental cells, TAAR1 agonist counter-screen; CHO-Ga16 parental, Fluo-8 calcium fluorescence; normalized to maximal ATP response, DMSO zero; 2,400 compounds, 50% hits; activation, % at 3 µM; AID 651787; shares compounds with TAAR1 ag;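 active = activation above the run cutoff, the mean activation over all tested wells plus 3 SD, cut at about 12% in these data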;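 also: 0% = DMSO wells and 100% = maximal ATP response on the peak over basal ratio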
TAAR1 desensitize: human TAAR1 agonist that also desensitizes the receptor. CHO RD-HGA16 hTAAR1, Fluo-8 calcium, beta-PEA response inhibition. AID 651951. 2,400 compounds, 46% hits. shares compounds with TAAR1 ag. inhibition, % at 3 µM;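 active = inhibition above the run cutoff, the mean inhibition of all test compounds plus 3 SD, cut at about 49% in these data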;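 also: beta-PEA stimulus applied at its EC80; loss of beta-PEA calcium signal after compound pretreatment read as receptor desensitization; 0% = DMSO with beta-PEA at EC80 and 100% = DMSO alone without agonist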
Ga16 nonsel ant: nonselective Ga16 antagonist in TAAR1 agonist counter-screen. shares compounds with TAAR1 ag. 2,400 compounds, 39% hits. inhibition, % at 3 µM. AID 651952. CHO-Ga16 ATP-induced calcium, Fluo-8 fluorescence;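 active = inhibition above the plate's mean compound inhibition plus 3 SD, computed per plate, cut at about 22% in these data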;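 also: 0% = EC80 ATP with DMSO and 100% = DMSO wells without ATP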
Numbers without * were called inactive; · = no result shown. The list is not random: actives were taken first. Their share in the collection is about 4.6%.

SMILES	CHO parental Ca	GPR7 antagonist	OX1R antag-1	TAAR1 antag	OX1R antag-2	TAAR1 ag	TAAR1 ag confirm	Ga16 ag counter	TAAR1 desensitize	Ga16 nonsel ant
O=C(c1ccco1)N1CCN(C/C=C/c2ccccc2)CC1	-15	-10	13	-10	-17	5	·	·	·	·
COc1ccc(CNC(=O)COc2ccc(Br)c(C)c2)cc1	-21	4	1	-10	-16	-1	·	·	·	·
Cc1ccsc1/C=N/NC(=O)Cn1cnc2ccccc21	-13	-5	37	29	-12	56*	61*	2	45	12
C=CCN1CC(C(=O)N2CCC(Cc3ccc(Cl)cc3)(C(=O)OCC)CC2)CC1=O (stereo not given)	-20	-6	24	-17	-18	5	·	·	·	·
Cc1cccc(N2CCN(C(=O)c3ccc4c(c3)OCCO4)CC2C)c1 (stereo not given)	-14	-14	28	-8	-3	0	·	·	·	·
CC1Sc2ccc(S(=O)(=O)NCCc3ccccc3)cc2NC1=O (stereo not given)	-24	0	33	3	-26	69*	66*	5	42	12
Cc1ccc(-n2cc(CNCCCn3ccnc3C)c(-c3ccc(F)cc3)n2)cc1	-14	-4	13	1	-24	7	·	·	·	·
O=C(COC(=O)c1ccc(Cl)cc1)NC1CCCCCC1	12	·	12	9	6	42*	-3	2	-7	-1
CCc1cc2c(NCCC(=O)O)nc(C)nc2s1	-5	-14	9	-7	-3	49*	104*	47*	13	-2
Cc1[nH][nH]c(=O)c1C(c1ccc(-c2ccc(F)cc2)o1)c1c(C)[nH][nH]c1=O	-7	0	18	-10	-10	2	·	·	·	·
COc1ccc2cc(CN(CCc3ccccc3)Cc3nnnn3CC3CCCO3)c(=O)[nH]c2c1 (stereo not given)	-5	-3	24	57*	-11	92*	78*	5	75*	17
CCOC(=O)C(NCCc1ccccc1F)(NC(=O)CC)C(F)(F)F (stereo not given)	-9	-8	10	·	7	·	·	6	·	8
COc1ccccc1CNC(=O)COc1ccc(S(=O)(=O)N2CCOCC2)cc1C	-4	-9	24	4	-16	6	·	·	·	·
O=C(NCc1ccccn1)c1ccc([N+](=O)[O-])cc1	-6	3	31	9	-14	0	·	·	·	·
CCOC(=O)C1(Cc2ccccc2)CCN(Cc2cccc(OC)c2O)CC1	-24	-7	12	-22	-14	7	·	·	·	·
COP(=O)(OC)c1nc(-c2cccc3ccccc23)oc1NCCc1ccccc1	-21	6	-2	75*	-35	74*	88*	8	83*	27*
CC(=O)c1cccc(NC(=O)c2cc(-c3ccncc3)nc3ccccc23)c1	-6	·	-4	46	-2	10	·	·	·	·
O=C(Nc1ccccc1)OCCCCOC(=O)Nc1ccccc1	·	·	·	35	·	54*	15	14*	12	10
Cc1ccccc1C(=O)N[C@@H](Cc1cccnc1)C(=O)N1CCC[C@H]1C(=O)NCCc1ccccc1Cl	·	·	·	48	·	41*	84*	19*	84*	4
Cc1c(Cl)cccc1NC(=O)CSc1nc(=O)n(CCCN2CCOCC2)c2c1CCC2	-21	·	14	-20	-35	1	·	·	·	·
COc1cc(C)c(NC(=O)C(=S)NCCc2ccccc2)cc1C	-14	-12	13	79*	-14	66*	92*	2	85*	16
C1=CC2CC1CC2CN1CCN(Cc2ccccc2)CC1 (stereo not given)	-22	-1	19	11	-21	6	·	·	·	·
COC(=O)CCCn1c(C)cc(C(=O)CCl)c1C	-1	8	23	12	1	0	·	·	·	·
CCOCc1nnc(NC(=O)C2c3ccccc3Oc3ccccc32)s1	6	21	-1	23	2	77*	91*	54*	49*	37*
COc1cc(CNCCc2ccccc2)ccc1OCc1ccc(Cl)nc1	-17	17	25	7	-23	54*	71*	10	43	12
SMILES	CHO parental Ca	GPR7 antagonist	OX1R antag-1	TAAR1 antag	OX1R antag-2	TAAR1 ag	TAAR1 ag confirm	Ga16 ag counter	TAAR1 desensitize	Ga16 nonsel ant
CN(CC(=O)Nc1ccccc1Cl)C(=O)CCNC(=O)Nc1ccccc1	-9	·	10	·	-23	·	·	7	·	6
CCNS(=O)(=O)c1ccc(Br)c(C(=O)OC(C)C(=O)NCC2CCCCC2)c1 (stereo not given)	-18	·	8	0	-28	2	·	·	·	·
Nc1nc(Nc2ccc(Cl)cc2)nc2ccccc12	-8	12	20	72*	-13	65*	84*	8	70*	5
COc1cccc(NC(=O)Cn2c(=O)n(CCC(=O)NC3CCN(Cc4ccccc4)CC3)c(=O)c3ccccc32)c1	-12	-11	6	-16	-45	2	·	·	·	·
O=C(N[C@H](C(=O)N1CCC[C@H]1C(=O)NCCc1ccccc1Cl)C1CCCCC1)c1ccccc1	·	·	·	66*	·	64*	76*	2	85*	-2
COc1ccc(S(=O)(=O)N(C)C[C@H]2Oc3c(cccc3N(C)C)C(=O)N([C@H](C)CO)C[C@@H]2C)cc1	-20	·	16	7	-1	18	·	·	·	·
O=C(O)COc1ccccc1/C=C1\SC(=S)N(NC(=O)c2ccccc2O)C1=O	-14	·	28	-6	-4	10	·	·	·	·
O=C(Cn1nnc2ccccc2c1=O)NCCc1ccc(Cl)cc1Cl	-12	-1	11	45	-13	54*	6	1	2	9
